Assay results published in PubChem BioAssay.
Results filed as inconclusive are left out.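 The calls were made as follows, unless noted: active = viability at or below 27.92% in each of two runs, the all-compound median minus 4 SD; inconclusive = no clear call, values can overlap the other calls; inactive = the rest.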

Columns and labels:
[1] = S. cerevisiae growth inhibition in permissive medium (OD615), pilot counter-assay for S. cerevisiae lifespan shortening project, permissive growth control (AID 705;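 active = growth inhibition above 25% in both replicates, a cutoff set 3 SD above the mean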); conditions: OD615, 24 h, at 10 µM, stronger effect = higher value
Procedure, shortened: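 System: Engineered DeaD yeast | Buffer or medium: SC raffinose/galactose permissive medium | Doses: 10 µM single dose, 0.25% DMSO | Times: 24 h exposure, 30 °C | Measured by: OD615 turbidity read | Read-out: Yeast growth inhibition indicated by reduced 24 h OD615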

[2] = S. cerevisiae growth inhibition in restrictive medium, OD615, pilot screen, restrictive growth control, yeast lifespan reduction project (AID 706;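 active = growth inhibition above a set limit, 3 SD over mean compound inhibition, in both replicates, cut at about 43% in these data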;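 also: modified DeaD lifespan yeast strain shifted to restrictive glucose medium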); conditions: OD615, 48 h, at 10 µM, stronger effect = higher value
Procedure, shortened: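 Assay system: engineered S. cerevisiae DeaD strain; Buffer or medium: CSMM-D glucose medium; Dosing: 10 µM compound, 0.25% DMSO; Times: cell pre-growth 4 h, compound exposure 48 h, 30 °C; Detection: absorbance (optical density) measured at 615 nm.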

[3] = doxorubicin toxicity protection in MRP-1 cells – H69AR cells, CellTiter-Glo, duplicate, MRP-1 activator project, pilot screen (AID 807;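 active = viability increase at or above a cutoff of the median across tested compounds plus 3 SD, cut at about 8.5% in these data, passing the limit was not always enough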;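 also: compound pretreatment 18-22 h then 72 h combined with doxorubicin; 0% = doxorubicin alone and 100% = vehicle without doxorubicin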); conditions: H69AR viability with doxorubicin, CellTiter-Glo luminescence; at 10 µM; stronger effect = higher value
[4] = viability of HCT116 without oncogenic beta-catenin – human colon tumor cells, pilot screen (AID 823;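 active = cell viability at or below a set limit in both duplicate runs, the limit being the all-compound median minus 4 SD, cut at about 23% in these data, passing the limit was not always enough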;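 also: 0% = wells killed by 20 µM Hyamine and 100% = untreated DMSO cell wells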); conditions: HCT116 beta-catenin knockout viability, CellTiter-Glo, 60 h; at 10 µM; stronger effect = lower value
[5] = viability of PTEN-null HCT116 cells – cell-based, HCT116 clonal line, CellTiter-Glo, pilot screen (AID 824); conditions: HCT116 PTEN-deleted viability, 60 h, at 10 µM, stronger effect = lower value;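 also: 0% = 20 µM Hyamine control and 100% = vehicle cell control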
[6] = RAM pathway blockade in budding yeast – dse1pr::URA3 reporter, 5-FOA selection, pilot screen (AID 869;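 active = inhibition over a set limit, the all-compound mean plus 3 SD, in both replicate runs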;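 also: 0% = DMSO wells with no growth and 100% = 10 µM 1-NA-PP1 with full growth; RAM network block rescues cells from 5-FOA so hits raise OD615 growth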); conditions: S. cerevisiae dse1pr::URA3 5-FOA growth, OD615, 2 d; at 10 µM; stronger effect = higher value; strain carries analog-sensitive mutant Cbk1 kinase
[7] = RAM signaling pathway blockade in yeast – S. cerevisiae, Pdr1DBD-CYC8 efflux-inhibited sensitized strain, primary screen (AID 1298;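 active = RAM network inhibition above 8.4% in each of two replicates, 3 SD over the compound average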;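 also: 0% = DMSO untreated cells without growth and 100% = 10 µM 1-NA-PP1 full growth; higher means more yeast growth rescued from 5-FOA killing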); conditions: S. cerevisiae cbk1-as DSE1-URA3 strain, 5-FOA growth OD615, 2 d; at 50 µM; stronger effect = higher value

CCOC(=O)c1ccc(N2C(=O)C3ON(c4ccccc4)C(c4ccco4)C3C2=O)cc1 (configuration not stated)
inactive: growth inhibition [1] -17.9% | growth inhibition [2] 5.19% | viability increase [3] -4.17% | viability [4] 102% | viability [5] 93.4% | inhibition [6] 1.73% | RAM network inhibition [7] 4.07%

Cn1c(Cn2c(=O)sc3ccccc32)nnc1SCC(=O)Nc1ccc2c(c1)OCO2
inactive: growth inhibition [1] -1.55% | growth inhibition [2] 7.6% | viability increase [3] -5.8% | viability [4] 105% | viability [5] 99.6% | inhibition [6] 2.34% | RAM network inhibition [7] 3.46%

Cc1cc(SCC(=O)c2ccccc2)n2nc(C)nc2n1
inactive: growth inhibition [1] -12.2% | growth inhibition [2] 0.305% | viability increase [3] -6.79% | viability [4] 89.8% | viability [5] 87% | inhibition [6] 2.91% | RAM network inhibition [7] 2.67%

CCOCCCNC(=O)C(NC(=O)CNC(C)=O)c1ccc(Cl)cc1 (configuration not stated)
inactive: growth inhibition [1] -10.1% | growth inhibition [2] -12.2% | viability increase [3] -0.33% | viability [4] 102% | viability [5] 101% | inhibition [6] 2.1% | RAM network inhibition [7] 2.91%

CCOC(=O)CSC1=C(C#N)C(c2ccc(Cl)cc2)CC(=O)N1 (configuration not stated)
inactive: growth inhibition [1] -15.6% | growth inhibition [2] -15.6% | viability increase [3] 0.52% | viability [4] 87.8% | viability [5] 82.5% | inhibition [6] 0.69% | RAM network inhibition [7] 0.53%

COc1ccc(-c2nnc(NC(=O)C(C)C)o2)cc1
inactive: growth inhibition [1] 2.56% | growth inhibition [2] 6.86% | viability increase [3] -1.77% | viability [4] 103% | viability [5] 102% | inhibition [6] 1.23% | RAM network inhibition [7] 4.26%

Cn1c(/N=C/c2cccs2)nc2ccccc21
inactive: growth inhibition [1] -8.72% | growth inhibition [2] -5.94% | viability increase [3] -2.39% | viability [4] 93.9% | viability [5] 94.8% | inhibition [6] 2.46% | RAM network inhibition [7] 1.77%

O=C(NC1CCN(Cc2ccccc2)CC1)C1CCN(c2nnc(-n3cccc3)s2)CC1
inactive: growth inhibition [1] 3.62% | growth inhibition [2] -0.61% | viability increase [3] -2.59% | viability [4] 82.2% | viability [5] 79.3% | inhibition [6] 0.53% | RAM network inhibition [7] 2.35%

Cn1c(=O)c2c(nc(CN3CCOCC3)n2CCCO)n(C)c1=O
inactive: growth inhibition [1] -5.86% | growth inhibition [2] -3.44% | viability increase [3] -0.74% | viability [4] 102% | viability [5] 101% | inhibition [6] 1.76% | RAM network inhibition [7] 6.48%

O=C(CN1CCN(C2CCCCC2)CC1)c1ccc2cc[nH]c2c1
inactive: growth inhibition [1] 5.4% | growth inhibition [2] 2.7% | viability increase [3] -3.56% | viability [4] 94% | viability [5] 85.7% | inhibition [6] 1.9% | RAM network inhibition [7] -1.26%

O=c1[nH]c2ccc(Cl)cc2c(-c2ccccc2)c1N1CCOCC1
inactive: growth inhibition [1] -4.65% | growth inhibition [2] -0.51% | viability increase [3] -3.04% | viability [4] 89.4% | viability [5] 88% | inhibition [6] 0.985% | RAM network inhibition [7] 1.15%

COc1ccc(Cl)cc1C(=O)N(Cc1nc(-c2cccc(C)c2)no1)C(C)C
inactive: growth inhibition [1] -18.4% | growth inhibition [2] -10.7% | viability increase [3] 0.87% | viability [4] 58.8% | viability [5] 57.6% | inhibition [6] 2.31% | RAM network inhibition [7] 8.49%

O/N=C1/CCCSc2ccccc21
inactive: growth inhibition [1] -7.19% | growth inhibition [2] -16.8% | viability increase [3] -1.24% | viability [4] 96.6% | viability [5] 97.9% | inhibition [6] 0.95% | RAM network inhibition [7] 2.18%

CCC(=O)Nc1c(C)cc(C)cc1Cl
inactive: growth inhibition [1] -12.5% | growth inhibition [2] -10.9% | viability increase [3] -0.97% | viability [4] 92.7% | viability [5] 96.4% | inhibition [6] 1.44% | RAM network inhibition [7] 0.83%

CCCc1nnc(SCC(=O)O)n1/N=C/c1ccc2c(c1)OCO2
inactive: growth inhibition [1] 8.88% | growth inhibition [2] 34.1% | viability increase [3] -2.31% | viability [4] 102% | viability [5] 101% | inhibition [6] 0.54% | RAM network inhibition [7] 0.41%

CCOc1ccc(C2CC(=O)NC(SCC(=O)OC)=C2C#N)cc1 (configuration not stated)
inactive: growth inhibition [1] 3.64% | growth inhibition [2] 6.22% | viability increase [3] 2.65% | viability [4] 102% | viability [5] 105% | inhibition [6] 1.87% | RAM network inhibition [7] 1.2%

NC(=O)c1sc(=S)n(-c2ccc(Br)cc2)c1N
inactive: growth inhibition [1] -6.66% | growth inhibition [2] 0.735% | viability increase [3] -4.05% | viability [4] 97.7% | viability [5] 83.7% | inhibition [6] 1.51% | RAM network inhibition [7] 2.48%

CCOC(=O)c1ccc(NC(=O)CCC(=O)OC)cc1
inactive: growth inhibition [1] 5.7% | growth inhibition [2] -1.83% | viability increase [3] -1.2% | viability [4] 96.8% | viability [5] 98.3% | inhibition [6] 1.98% | RAM network inhibition [7] 3.41%

C=C(C)CSc1nnc(-c2cc(OC)c(OC)c(OC)c2)n1N
inactive: growth inhibition [1] 8.03% | growth inhibition [2] 7.75% | viability increase [3] -1.01% | viability [4] 95.2% | viability [5] 97.8% | inhibition [6] 0.94% | RAM network inhibition [7] 4%

CC1(C)CC(=O)c2sc(NC(=O)CN3C(=O)CCC3=O)nc2C1
inactive: growth inhibition [1] -6.85% | growth inhibition [2] 0.48% | viability increase [3] -1.54% | viability [4] 103% | viability [5] 103% | inhibition [6] 0.685% | RAM network inhibition [7] 2.38%

CC(CCc1ccccc1)NC(=O)CN1CCOc2ccccc21 (configuration not stated)
inactive: growth inhibition [1] -7.73% | growth inhibition [2] -1.32% | viability increase [3] -5.58% | viability [4] 84.1% | viability [5] 83.1% | inhibition [6] 0.595% | RAM network inhibition [7] 3.72%

CC1=C(C(=O)OC(C)C)C(c2cccs2)n2ncnc2N1 (configuration not stated)
inactive: growth inhibition [1] -1.96% | growth inhibition [2] 7.93% | viability increase [3] -1.21% | viability [4] 101% | viability [5] 96.2% | inhibition [6] 0.955% | RAM network inhibition [7] 2.09%

Cc1ccccc1NC(=O)CC1SC(=NC2CCCCC2)NC1=O (configuration not stated)
inactive: growth inhibition [1] -3.83% | growth inhibition [2] -12% | viability increase [3] -0.62% | viability [4] 102% | viability [5] 101% | inhibition [6] 1.62% | RAM network inhibition [7] 0.66%

CC1CC(C)CN(C(=O)CSc2nnc(-c3ccc(Cl)cc3)o2)C1 (configuration not stated)
inactive: growth inhibition [1] -0.98% | growth inhibition [2] -3.64% | viability increase [3] 1.73% | viability [4] 94.1% | viability [5] 89.2% | inhibition [6] 1.4% | RAM network inhibition [7] 7.35%

Cc1cc(N2C(=O)C3CC=CCC3C2=O)cc(C)c1Br (configuration not stated)
inactive: growth inhibition [1] -3.4% | growth inhibition [2] -11.6% | viability increase [3] -1.05% | viability [4] 95.5% | viability [5] 95.2% | inhibition [6] 2.22% | RAM network inhibition [7] 6.44%

CSc1ccccc1NC(=O)c1onc(C)c1Cl
inactive: growth inhibition [1] -5.06% | growth inhibition [2] 10.3% | viability increase [3] -1.83% | viability [4] 95.6% | viability [5] 93.2% | inhibition [6] 1.33% | RAM network inhibition [7] 1.54%

Cn1cccc1Cc1nnc(SCC(=O)NC2CCCCC2)n1-c1ccc(F)cc1
inactive: growth inhibition [1] 1.67% | growth inhibition [2] -4.1% | viability increase [3] -1.86% | viability [4] 95.4% | viability [5] 96.7% | inhibition [6] 1.08% | RAM network inhibition [7] 4.28%

COc1ccc(CCNC(=O)CCn2c(=O)oc3ccccc32)cc1OC
inactive: growth inhibition [1] -6.99% | growth inhibition [2] -12.8% | viability increase [3] -0.1% | viability [4] 105% | viability [5] 97.9% | inhibition [6] 1.47% | RAM network inhibition [7] 1.61%

CCOC(=O)CSc1nc(C)cc(Oc2ccc(=O)n(C)n2)n1
inactive: growth inhibition [1] -17.4% | growth inhibition [2] -8.09% | viability increase [3] 0.54% | viability [4] 102% | viability [5] 97.5% | inhibition [6] 1.12% | RAM network inhibition [7] 0.42%

Cc1cc(C(C)(C)C)ccc1OCCN(C)C
inactive: growth inhibition [1] -2.25% | growth inhibition [2] -9.14% | viability increase [3] 0.25% | viability [4] 94.2% | viability [5] 94.9% | inhibition [6] 1.58% | RAM network inhibition [7] 2.2%

CCc1nnc(NC(=O)CSc2nc3c(c(=O)n2CC)SC(C)C3)s1 (configuration not stated)
inactive: growth inhibition [1] 3.12% | growth inhibition [2] -4.29% | viability increase [3] -0.18% | viability [4] 99.2% | viability [5] 93.1% | inhibition [6] 3.99% | RAM network inhibition [7] 6.11%

CN(C)c1cc(-c2ccccc2)nc(N)n1
inactive: growth inhibition [1] -13.3% | growth inhibition [2] -15.5% | viability increase [3] -6.2% | viability [4] 64.2% | viability [5] 55.8% | inhibition [6] 2.73% | RAM network inhibition [7] 0.09%

Nc1cc(=O)[nH]c(SCc2nc3ccccc3n2Cc2ccccc2)n1
inactive: growth inhibition [1] -2.77% | growth inhibition [2] 17% | viability increase [3] -0.14% | viability [4] 90.4% | viability [5] 89% | inhibition [6] 0.71% | RAM network inhibition [7] 6.17%

COc1ccc(Cc2nnc(-c3cccc(C)c3)o2)cc1OC
inactive: growth inhibition [1] -11.4% | growth inhibition [2] 2.94% | viability increase [3] 1.15% | viability [4] 95.4% | viability [5] 84.4% | inhibition [6] 1.84% | RAM network inhibition [7] 7.99%

CSc1nnc(-c2ccco2)n1-c1ccccc1
inactive: growth inhibition [1] -6.73% | growth inhibition [2] 6.08% | viability increase [3] -0.4% | viability [4] 94.6% | viability [5] 90% | inhibition [6] 2.92% | RAM network inhibition [7] 5.77%

COc1cc(NC(=O)c2cc(-c3cccc(O)c3)on2)cc(OC)c1OC
inactive: growth inhibition [1] -13.9% | growth inhibition [2] 3.45% | viability increase [3] -6.05% | viability [4] 89.8% | viability [5] 75.3% | inhibition [6] 4.79% | RAM network inhibition [7] 6.05%
